Data reported in PubChem BioAssay AID1019 (Sanford-Burnham Center for Chemical Genomics, 2008).
Hit rate of the full screen: of about 190,000 compounds, fewer than 10 were called active.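 The calls were made as follows: active = over 50% inhibition of intestinal alkaline phosphatase at 20 µM in the single-dose screen; inactive = the rest.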 These entries were drawn from the full list.

Tested on: alkaline phosphatase, intestinal [Bos taurus]
Experiment: IAP enzyme activity blockers – biochemical, bovine IAP, CDP-star luminescence, selectivity assay for TNAP inhibitor project, primary screen (AID 1019)
Conditions: purified bovine IAP, 30 min, at 20 µM, hits give high values
Procedure, shortened: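 test system = bovine IAP enzyme | medium = DEA buffer 100 mM, pH 9.8, with MgCl2 1.0 mM, ZnCl2 0.02 mM | detection = luminescence | dosing = single compound dose of 20 µM, 2% DMSO final | incubation = 30 min reaction at room temperature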

inhibition, inactive:
CCCC(=O)OCC(=O)Nc1cc(Cl)ccc1[N+](=O)[O-] 12.7%
O=C(COC(=O)CC1CC2CCC1C2)NC(=O)NC1CCCC1 (centres undefined) -11.4%
COC(=O)c1ccc(NC(=S)Nc2cccc(C)n2)cc1 0.2%
COc1ccccc1NC(=O)c1cc(Cl)nnc1Cl -4%
O=C(CCc1ccc(S(=O)(=O)N2CCOCC2)cc1)NN=C1CCCCCCC1 5%
O=C(COC(=O)CCCNC(=O)c1ccc(Cl)cc1)Nc1cc(Cl)ccc1Cl 33.8%
COc1cccc(/C=N/NC(=O)CNC(=O)c2ccc(S(=O)(=O)N3CCOCC3)cc2)c1OC 16.1%
CS(=O)(=O)Nc1ccc(C2=NN(S(C)(=O)=O)C(c3cccs3)C2)cc1 (centres undefined) -11%
O=C(COC(=O)c1ccc(O)cc1)Nc1nccs1 -1.9%
COc1ccc(C(=O)NC2(C(F)(F)F)NC(=O)N(CCCc3ccccc3)C2=O)c(OC)c1OC (centres undefined) -13%
CCCCC1N2CC3([N+](=O)[O-])CN1CC([N+](=O)[O-])(C2)C3(C)C (centres undefined) 3.9%
Cc1cc(F)ccc1S(=O)(=O)N1CCCOC1CNC(=O)C(=O)NCCC1=CCCCC1 (centres undefined) 6.4%
CC(C)=C1C2CCC1C1C(=O)N(NC(=O)c3ccco3)C(=O)C21 (centres undefined) 41.2%
Cc1csc(NC(=O)CSc2ccc(-c3ccc(F)cc3)nn2)n1 -3.9%
CN(CC(=O)NCCc1ccccc1)S(=O)(=O)c1cnc[nH]1 5.2%
O=S1(=O)CCC(NC(=S)SCc2ccccc2Br)C1 (centres undefined) 23.3%
CCCCNC(=O)CCn1c(=O)c2ccccc2n(Cc2cc(C)ccc2C)c1=O 15.7%
NC(=O)C1=C[C@H](c2csc3ccccc23)C[C@H](OCc2ccc(CO)cc2)O1 -16.7%
S=C(NC1CCCCC1)NN1CCOCC1 -0.1%
COc1ccccc1NC(=O)CCSc1nnc(-c2ccc(O)cc2)o1 3.5%
Nc1cccc(CCc2nc3ccccc3[nH]2)c1 12%
O=[N+]([O-])c1ccc(NCCCO)c(C(F)(F)F)c1 -0.5%
CC(C)c1nc2sc3c(c2c(=O)n1N)CC(C)(C)OC3 -5%
O=C(Nc1cccc(C(F)(F)F)c1)c1cnccn1 5.6%
COc1ccc(OCCCn2cccc2/C=C2/C(=N)N3OC(C)=CC3=NC2=O)cc1 13.7%
CCOC12CC(C)(C)CC(C)(CC3=C1C(=O)CC(C)(C)C3)C2 (centres undefined) -12.4%
Cn1c(CCCOc2ccc(Cl)cc2Cl)n[nH]c1=S 25.8%
CCCCN(CC)C(=S)Nc1ccc2nc3n(c(=O)c2c1)CCCCC3 -16.6%
O=C(CCc1ccccc1)NCCc1cccs1 1.2%
O=C(NN1C(=O)C2C3C=CC(O3)C2C1=O)c1ccccc1 (centres undefined) -0.3%
CN(C(=O)CSc1nnc(-c2c[nH]c3ccccc23)o1)C1CCS(=O)(=O)C1 (centres undefined) -2.2%
CCc1cccc2c(=O)c(C(=O)NCCCOC)c[nH]c12 -5.7%
COc1ccc(CCNC(=O)COC(=O)Cc2cc(OC)c(OC)c(OC)c2)cc1 -4.1%
O=c1cc(CN2CCN(S(=O)(=O)/C=C/c3ccccc3)CC2)c2ccc(O)cc2o1 1.7%
Cc1cccc(N2CCN(C(=O)/C=C/c3ccco3)CC2)c1C 6.3%
CCCCn1nc(C(=O)OCC(=O)Nc2sccc2C(N)=O)c2ccccc2c1=O -0.9%
COc1ccnc(Oc2ccccc2)n1 -11%
O=C1CCCC(O)=C1N=Nc1ccc2ncsc2c1 6.3%
O=C(C1=C[C@H](c2ccc(C(F)(F)F)cc2)C[C@H](OCc2ccc(CO)cc2)O1)N1CCN(Cc2ccccc2)CC1 -12.1%
COC(=O)c1sc(N)c(C(=O)OC)c1COC(=O)CNS(=O)(=O)c1ccc(C)cc1 11.4%
CN(c1ccccc1)S(=O)(=O)c1cc(C(=O)OCC(=O)N2CCN(C(=O)c3ccco3)CC2)ccc1Cl -7.4%
C=CCNC(=S)N1CCN(CCN=Cc2c(C)[nH]n(-c3ccc([N+](=O)[O-])cc3)c2=O)CC1 -6.4%
CCC(C)N(C)C1CCN(C(=S)Nc2ccc(OC)cc2)CC1 (centres undefined) -6.9%
CCC(C)NC(=O)Cn1nc(C(F)(F)F)c2c1CCC2 (centres undefined) -10.6%
CCOc1ccc(-c2n[nH]c(C)c2-c2ccccn2)c(O)c1 -27.5%
O=C(c1cc(Cl)cc(Cl)c1)N1CCC(=O)N(C(COCc2ccccc2)Cc2ccccc2)CC1 (centres undefined) -2.4%
COc1ccc(Cn2c(=O)cc(C)[nH]c2=S)cc1 9.8%
Cc1ccc(Cl)cc1NC(=O)COC(=O)CC(C)(C)C -16%
CCc1ccc(N2CC(O)=C(c3nc4ccccc4c(=O)[nH]3)C2=N)cc1 -19.9%
CC(C)c1cc(NCc2ccccn2)n2c(nc3ccccc32)c1C#N -20.8%
CC(C)[C@@H]1NC(=O)c2cc([N+](=O)[O-])cc(I)c2NCCC[C@@H](C(=O)NC(CC(=O)O)C(N)=O)NC(=O)[C@H](CO)NC1=O (some centres undefined) 6.3%
Cc1ccc(-c2ccc(/C=N/NC(=O)CN3CCOCC3)o2)cc1[N+](=O)[O-] -0.9%
C/C(=N\NC(=O)C(N)=O)c1ccc2c(c1)OCCO2 -4.3%
Cc1ccc(NC(=O)c2cccnc2C(=O)Nc2ccc(C)cc2)cc1 -4.3%
Cc1ccc(CN2CCN(Cc3cccc(C)n3)CC2CCO)cc1 (centres undefined) -23.9%
CCN(CC)c1ccc(C(=O)c2cnc(/N=C/N(C)C)s2)cc1 11.8%
CC(C)CNC(=O)C(=O)Nc1ccc(N(C)C)cc1 -7.9%
O=C(CSc1nnc(-c2ccc([N+](=O)[O-])cc2)o1)Nc1ccccn1 -24.6%
CCO[C@@H]1OC(C(N)=O)=C[C@H](c2ccc(Br)cc2)[C@H]1CCCO -2%
